Series [1] in a line: Inhibition of Plasmodium falciparum recombinant falcipain-2 after 30 mins by spectrofluorometric analysis. Summed up:
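Recombinant falcipain-2 (~1 nM) preincubated 30 min at room temperature with inhibitor (from 100× DMSO stocks) in 100 mM sodium acetate pH 5.5, 10 mM dithiothreitol. Then Z-Leu-Arg-AMC substrate added (final 25 μM). Fluorescence monitored continuously for 30 min at room temperature; IC50 from activity plots.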

For series [2], the system named is Plasmodium falciparum. Kind of series: Antiplasmodial activity against chloroquine-sensitive Plasmodium falciparum 3D7 after 48 hrs by FACS analysis. Type of series: functional, organism-based. The following applies: 3D7, 48 h.
Series [3] relates to Plasmodium falciparum. Nature of the series: Antiplasmodial activity against chloroquine-resistant Plasmodium falciparum W2 after 48 hrs by FACS analysis. The format is functional, organism-based. Conditions: W2, 48 h. Summed up:
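Synchronized ring-stage parasites cultured 48 h with multiple compound concentrations (from 1000× DMSO stocks) in RPMI 1640 with 10% human serum. Fixed in 1% formaldehyde/PBS pH 7.4 for 48 h at room temperature, stained with YOYO-1 (1 nM) in 0.1% Triton X-100/PBS. Parasitemia read by flow cytometry; IC50 from curve fits of percentage of control parasitemia.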
(In general: A flow cytometer gives signals particle by particle.)

The subject of series [4] is Plasmodium falciparum. Nature of the series: Antiplasmodial activity against atovaquone-resistant Plasmodium falciparum FCR3 after 48 hrs by FACS analysis. The format is functional, organism-based. Conditions: FCR3, 48 h.
Series [5] relates to Plasmodium falciparum. Kind of series: Inhibition of falcipain-2-mediated hemoglobin degradation in ring stage Plasmodium falciparum assessed as development of swollen digestive vacuoles at 123 nM after 24 hrs. Summed up:
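Cultured parasites exposed to 123 nM compound for 24 h starting at ring stage. Examined for swollen digestive vacuoles with erythrocyte-cytoplasm staining characteristics.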

A short description of series [6]: Cytotoxicity against HEK293T cells. Type of series: cell-based, HEK-293T. Conditions: human.
Series [7] in a line: Cytotoxicity against mouse NIH/3T3 cells. The format is cell-based, NIH3T3.
Series [8] can be described thus: Selectivity index, ratio of CC50 for HEK293T cells to IC50 for chloroquine-resistant Plasmodium falciparum W2. The format is functional, HEK-293T. Summed up: (§1)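 SI taken as in vitro cytotoxicity IC50 on HEK293T or NIH3T3 cells divided by the P. falciparum W2 growth-inhibition IC50.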
Series [9] can be described thus: Selectivity index, ratio of CC50 for mouse NIH/3T3 cells to IC50 for chloroquine-resistant Plasmodium falciparum W2. Type of series: functional. Summed up: as §1
Series [10] concerns Plasmodium berghei. Kind of series: Antiplasmodial activity against liver stage Plasmodium berghei infected in human HuH7 cells assessed as decrease in parasite load at 10 uM treated for 1 hr prior to infection measured after 48 hrs by luciferase luminescence assay. Conditions: Huh-7.
The test system of series [11] is Plasmodium berghei. Kind of series: Antiplasmodial activity against liver stage Plasmodium berghei infected in human HuH7 cells assessed as decrease in parasite load at 2 uM treated for 1 hr prior to infection measured after 48 hrs by luciferase luminescence assay. Conditions: Huh-7.
Series [12] relates to Plasmodium berghei. Nature of the series: Antiplasmodial activity against Plasmodium berghei ANKA infected in C57Bl/6J mouse assessed as parasitemia level at 30 mg/kg/day, ip qd for 5 days measured on day 8 post-infection by microscopic/flow cytometric analysis. Type of series: functional, organism-based. Summed up:
(§2)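 C57Bl/6J mice infected intraperitoneally with 2 × 10^6 GFP-expressing P. berghei ANKA-infected erythrocytes. Treatment started at parasitemia ca. 3.9% (day 4 postinfection): 30 mg/kg bw once daily ip for 5 days. Controls received equivalent drug vehicle. Parasitemia was followed daily by microscopy and flow cytometry; disease symptoms and survival were also recorded daily.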

The test system of series [13] is Plasmodium berghei. Nature of the series: Antiplasmodial activity against Plasmodium berghei ANKA infected in C57Bl/6J mouse assessed as parasitemia level at 30 mg/kg/day, ip qd for 5 days measured on day 18 post-infection by microscopic/flow cytometric analysis. Type of series: functional. The following applies: route intraperitoneal. Summed up:
as §2

Series [14] deals with Plasmodium berghei. Kind of series: Antiplasmodial activity against Plasmodium berghei ANKA infected in C57Bl/6J mouse assessed as survival at 30 mg/kg/day, ip qd for 5 days measured on day 18 post-infection. Type of series: functional, organism-based. Summed up: as §2
A short description of series [15]: Half life of the compound in 18 equiv of FeSO4 in aqueous acetonitrile assessed as N'-(5-bromo-2-cyanopyrimidin-4-yl)-N'-isobutyl-4-oxocyclohexanecarbohydrazide level by LC-MS analysis. Conditions: buffer. Type of series: physicochemical. Summed up: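 Aqueous solution of compound treated with high concentration of iron(II) sulfate; mixture analysed by LCMS. Decomposition to the ketone product fitted to first-order decay kinetics to give the half-life.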

Activity calls are given as the source filed them. The rule behind the calls is not given here.

Consider `CC(C)CN(NC(=O)C1CCC2(CC1)OOC1(OO2)C2CC3CC(C2)CC1C3)c1ccnc(C#N)n1` (stereo not given), for which the IC50 in series [1] was determined as 909 nM; in series [2], 13.1 nM; in [3], 47.3 nM; in series [4] it was 30.3 nM. Besides, the inhibition result in [5] was “inactive”. The CC50 is greater than 100000 nM in series [6] and 900 nM in [7]. In addition, the “Ratio CC50/IC50” value in series [8] is listed as greater than 2114; in series [9], 19.

On to `COc1cc(NC(C)CCCN)c2ncccc2c1` (stereo not given), for which the outcome in series [10] was Active.

For the molecule `O=C1C(O)=C([C@H]2CC[C@H](c3ccc(Cl)cc3)CC2)C(=O)c2ccccc21`, in series [11], the result was Active.

As for `CC(C)CN(NC(=O)CC1CCC2(CC1)OOC1(OO2)C2CC3CC(C2)CC1C3)c1nc(C#N)ncc1Br` (stereo not given), the IC50 came out at 95.1 nM in series [1], 18.9 nM in series [2] and 22.8 nM in series [3]. Besides, the inhibition result in series [5] was “Active”. Further, the CC50 was 85500 nM in series [6] and 2300 nM in series [7]. In addition, the figures for the “Ratio CC50/IC50” value in series [8] and in series [9] were 3750 and 101, respectively.

As for `CC(C)CN(NC(=O)C1CCC2(CC1)OOC1(OO2)C2CC3CC(C2)CC1C3)c1nc(C#N)ncc1Cl` (stereo not given), the IC50 in [1] turned out to be 3.4 nM; in series [2] it was 80.9 nM; in series [3] it was 33.8 nM; in series [4], 53.3 nM. Moreover, the inhibition result in series [5] was “Active”. In addition, the cytotoxic concentration (CC50) in series [6] was greater than 100000 nM; in [7], 4500 nM. In addition, the “Ratio CC50/IC50” value in [8] is greater than 2959; in series [9] it was 133. The outcome in series [12] and in series [14] was Active. For the same molecule, in series [13], the Activity was determined as 51%. Besides, the t1/2 in series [15] was found to be 5.1 h.

With `CC(C)CN(NC(=O)C1CCC2(CC1)OOC1(OO2)C2CC3CC(C2)CC1C3)c1nc(C#N)ncc1Br` (stereo not given), the IC50 in series [1] was 16.4 nM; in series [2], 58.1 nM; in series [3], 9.8 nM. The inhibition result in series [5] is “Active”. The CC50 in series [6] was greater than 100000 nM; in series [7] it was 8000 nM. Also, the results for the “Ratio CC50/IC50” value in [8] and in series [9] were greater than 10000 and 816, respectively.

Consider `CC(C)CN(NC(=O)C1CCC2(CC1)OOC1(OO2)C2CC3CC(C2)CC1C3)c1cc(Cl)nc(C#N)n1` (stereo not given), for which the IC50 in [1] is 978 nM; in [2], 28.4 nM; in series [3] it was 48.9 nM; in series [4], 37.7 nM. The inhibition result in [5] was “inactive”. Further, the values for the CC50 in [6] and in series [7] were greater than 100000 nM and 1700 nM, respectively. Moreover, the “Ratio CC50/IC50” value in series [8] is recorded as greater than 2045; in series [9], 35.

In the case of `N#Cc1ncc(Br)c(N(CC2CCCC2)NC(=O)C2CCC3(CC2)OOC2(OO3)C3CC4CC(C3)CC2C4)n1` (stereo not given), the figures for the IC50 in [1], in series [2] and in series [3] were 112 nM, 70.7 nM and 29.5 nM, respectively. Moreover, the CC50 in series [6] was greater than 100000 nM; in series [7], 5500 nM. The “Ratio CC50/IC50” value is greater than 3390 in series [8] and 186 in series [9].

In the case of `CC(C)CN(NC(=O)C1CCC(=O)CC1)c1nc(C#N)ncc1Br`, the IC50 came to 58.4 nM in [1], 48.2 nM in [2] and 48.1 nM in [3]. Also, the inhibition result in series [5] is “Active”. In addition, the half-maximal cytotoxic concentration (CC50) in [6] and in series [7] was greater than 100000 nM each time. Moreover, the “Ratio CC50/IC50” value in series [8] and in [9] was greater than 2079 in each case. In addition, the outcome in series [11] and in [10] was Active.

In the case of `C[C@@H]1CC[C@H]2[C@@H](C)C(=O)O[C@@H]3O[C@@]4(C)CC[C@@H]1[C@]32OO4` [ARTEMISININ], the IC50 in series [2] was found to be 36.2 nM; in series [3] it was 14.1 nM; in series [4], 7.7 nM. For the same molecule, the outcome in series [11] and in series [10] was inactive.

In the case of `N#Cc1ncc(Br)c(N(NC(=O)C2CCC3(CC2)OOC2(OO3)C3CC4CC(C3)CC2C4)C2CCCCC2)n1` (stereo not given), the IC50 came to 25.3 nM in series [1], 78.5 nM in series [2], 22.4 nM in [3] and 81.2 nM in series [4]. The inhibition result in series [5] is “Active”. For the same molecule, the CC50 in series [6] was greater than 100000 nM; in series [7], 1400 nM. The “Ratio CC50/IC50” value in series [8] is greater than 4464; in series [9] it was 63.

In general, IC50 refers to the midpoint of a concentration-inhibition curve. The CC50 is the concentration at which the toxic effect on the cells reaches its halfway point.
